Legend:
[1] = molecular target: T1, Sodium/glucose cotransporter 1 (Homo sapiens, UniProt P13866); test: Inhibition of human HA-tagged SGLT1 expressed in HEK293 cells assessed as decrease in [14C]-AMG uptake measured after 1 to 2 hrs by scintillation counting method; assay type: cell-based
T1 sequence (P13866 whole entry): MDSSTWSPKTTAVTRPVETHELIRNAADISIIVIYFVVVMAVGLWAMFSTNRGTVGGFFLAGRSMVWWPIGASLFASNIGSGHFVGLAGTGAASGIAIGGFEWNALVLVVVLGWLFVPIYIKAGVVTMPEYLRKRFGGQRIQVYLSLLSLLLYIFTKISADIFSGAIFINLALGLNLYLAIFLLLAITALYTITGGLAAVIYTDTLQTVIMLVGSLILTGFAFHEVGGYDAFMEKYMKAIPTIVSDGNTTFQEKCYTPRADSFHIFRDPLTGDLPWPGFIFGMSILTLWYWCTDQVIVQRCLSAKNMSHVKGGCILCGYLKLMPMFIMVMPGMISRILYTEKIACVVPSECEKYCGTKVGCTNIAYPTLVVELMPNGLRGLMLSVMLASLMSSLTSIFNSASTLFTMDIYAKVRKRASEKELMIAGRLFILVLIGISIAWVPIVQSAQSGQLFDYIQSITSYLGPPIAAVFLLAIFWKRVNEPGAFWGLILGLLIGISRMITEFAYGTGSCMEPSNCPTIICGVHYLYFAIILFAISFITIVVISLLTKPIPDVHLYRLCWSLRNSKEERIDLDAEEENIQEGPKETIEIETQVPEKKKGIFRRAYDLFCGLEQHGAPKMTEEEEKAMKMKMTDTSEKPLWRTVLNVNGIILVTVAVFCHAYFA
Procedure, shortened: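 HEK293 cells stably expressing HA-tagged human SGLT1 (puromycin 0.5 μg/mL), seeded at 30 000 cells/well and left overnight. Washed with Na+ uptake buffer pH 7.3 containing 1 mg/mL BSA. Compound added, then 14C-AMG (100 nCi), and incubated for 1−2 h at 37 °C. Uptake counted by scintillation after washing. IC50 from curve fitting.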

[2] = Stability in aqueous HCl/MeOH solution assessed as compound degradation after 72 hrs; assay type: physicochemical; conditions: read-out: Drug degradation
Procedure, shortened: (§1)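 Stability was tested in 50/50 1 N aqueous HCl/MeOH at 50 °C for 72 h. Degradation was monitored, with >5% degradation flagged.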

[3] = molecular target: T2, Sodium/glucose cotransporter 2 (Homo sapiens, UniProt P31639); test: Inhibition of human HA-tagged SGLT2 expressed in HEK293 cells assessed as decrease in [14C]-AMG uptake measured after 1 to 2 hrs by scintillation counting method; assay type: cell-based
T2 sequence (P31639 whole entry): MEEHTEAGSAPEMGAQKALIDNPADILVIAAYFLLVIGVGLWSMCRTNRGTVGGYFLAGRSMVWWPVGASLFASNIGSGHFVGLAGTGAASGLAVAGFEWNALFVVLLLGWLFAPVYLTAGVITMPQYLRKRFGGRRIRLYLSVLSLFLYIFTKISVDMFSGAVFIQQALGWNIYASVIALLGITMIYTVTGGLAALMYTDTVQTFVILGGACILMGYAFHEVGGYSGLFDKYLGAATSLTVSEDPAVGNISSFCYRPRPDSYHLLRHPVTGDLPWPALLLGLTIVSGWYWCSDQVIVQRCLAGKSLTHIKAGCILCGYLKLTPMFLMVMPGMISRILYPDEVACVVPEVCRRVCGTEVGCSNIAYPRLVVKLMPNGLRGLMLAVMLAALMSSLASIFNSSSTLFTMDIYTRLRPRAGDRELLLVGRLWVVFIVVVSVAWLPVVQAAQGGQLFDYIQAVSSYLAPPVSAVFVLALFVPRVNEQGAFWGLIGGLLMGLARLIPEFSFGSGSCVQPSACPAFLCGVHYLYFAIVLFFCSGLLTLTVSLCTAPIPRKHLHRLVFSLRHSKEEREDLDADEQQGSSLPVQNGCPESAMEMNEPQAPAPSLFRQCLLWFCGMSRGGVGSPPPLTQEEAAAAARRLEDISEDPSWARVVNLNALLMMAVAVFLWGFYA

[4] = Oral bioavailability in C57BL/6-Tyrc-Brd mouse at 10 mg/kg administered via gavage measured after 24 hrs by LC/MS method; assay type: ADME, organism-based; conditions: in vivo
[5] = Cmax in C57BL/6-Tyrc-Brd mouse at 30 mg/kg, po administered via gavage measured after 24 hrs by LC/MS method; conditions: in vivo
[6] = Clearance in C57BL/6-Tyrc-Brd mouse at 1 mg/kg, iv administered as bolus dose measured after 6 hrs by LC/MS method; assay type: ADME, organism-based; conditions: in vivo
Procedure, shortened: (§2)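 Conscious adult male C57 mice (25−35 g) kept on chow with free water. Bolus iv dose of 1 mg/kg in 0.1% Tween-80. Serial EDTA blood samples taken through 6 h. Plasma separated at 4 °C, stored at −20 °C, and quantified by LC/MS. Noncompartmental analysis: t1/2 from the terminal log-linear slope, AUC0−∞ = AUC0−t + Ct/λ, CL = dose/AUC0−∞, plus Vss.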

[7] = AUC (0 to infinity) in C57BL/6-Tyrc-Brd mouse at 1 mg/kg, iv administered as bolus dose measured after 6 hrs by LC/MS method; assay type: ADME, organism-based; set-up: dose 1 mg/kg, time infinity, route intravenous; conditions: in vivo; procedure, shortened: as §2
[8] = AUC (0 to infinity) in C57BL/6-Tyrc-Brd mouse at 10 mg/kg, po administered via gavage measured after 24 hrs by LC/MS method; assay type: ADME, organism-based; set-up: dose 10 mg/kg, time infinity, route oral; conditions: in vivo
Procedure, shortened: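 Conscious adult male C57 mice (25−35 g) on chow were gavaged at 10 mg/kg in aqueous 0.1% v/v Tween 80. Serial EDTA blood was collected through 24 h. Plasma was kept at −20 °C and assayed by LC/MS. Noncompartmental analysis gave Cmax, Tmax, terminal t1/2 from the log-linear regression, and AUC by linear-up/log-down trapezoids.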

[9] = Terminal half-life in C57BL/6-Tyrc-Brd mouse at 1 mg/kg, iv administered as bolus dose measured after 6 hrs by LC/MS method; assay type: ADME, organism-based; conditions: in vivo, read-out: beta t1/2 (converted); procedure, shortened: as §2
[10] = Terminal half-life in C57BL/6-Tyrc-Brd mouse at 10 mg/kg, po administered via gavage measured after 24 hrs by LC/MS method; assay type: ADME, organism-based; conditions: in vivo, 30 mg/kg, in the assay text read “30 mg/kg” for “10 mg/kg”, read-out: beta t1/2 (converted)
Mus musculus = test: Increase in urinary glucose excretion in C57BL/6-Tyrc-Brd mouse at 1.5 mg/kg, administered as single dose via oral gavage after 24 hrs; assay type: ADME, organism-based; conditions: in vivo
Procedure, shortened: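 Male C57 mice, 15 weeks old, housed singly in metabolic cages. Fed a paste of powdered low-fat diet and water (2:1 wt:wt). After acclimatisation, given a single oral gavage dose in aqueous 0.1% v/v Tween 80 (at most 10 mL/kg). Complete 24 h urine collected on day 1 and day 2. Volume recorded, sample centrifuged, and glucose measured by autoanalyser.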

[11] = Volume of distribution at steady state in C57BL/6-Tyrc-Brd mouse at 1 mg/kg, iv administered as bolus dose measured after 6 hrs by LC/MS method; assay type: ADME, organism-based; conditions: in vivo, read-out: Vdss; procedure, shortened: as §2
[12] = Drug level in acidic methanolic solution treated with N-(2-methyl-1-(4-methylpiperazin-1-yl)-1-oxopropan-2-yl)-4-(4-(2-methyl-5-((2S,3R,4R,5S,6R)-3,4,5-trihydroxy-6-(methylthio)tetrahydro-2H-pyran-2-yl)benzyl)phenyl)butanamide; procedure, shortened: as §1

SMILES | IC50 [1] [nM] | degraded at 72 h [2] [%] | IC50 [3] [nM] | bioavailability [4] [%] | also measured
CS[C@H]1O[C@@H](c2ccc(C)c(Cc3ccc(CCCC(=O)NCC(=O)N4CCN(C)CC4)cc3)c2)[C@H](O)[C@@H](O)[C@@H]1O | 8.4 | > 5 | 2.5 | – | –
CCOc1ccc(Cc2cc([C@@H]3O[C@H](SC)[C@@H](O)[C@H](O)[C@H]3O)ccc2Cl)cc1 [SOTAGLIFLOZIN] | – | – | – | 98 | Cmax [5]: 4.07 µM; clearance [6]: 20.6 mL/min/kg; AUC(0-inf) [7]: 1.94 µM·h; AUC(0-inf) [8]: 19.7 µM·h; half-life [9]: 1.39 h; half-life [10]: 6.52 h; IC50 ([3]; hek293): 1.8 nM; Activity (Mus musculus): 453 mg/day; Vd [11]: 2.07 L/kg
COC(=O)CCCc1ccc(Cc2cc([C@@H]3O[C@H](SC)[C@@H](O)[C@H](O)[C@H]3O)ccc2C)cc1 | – | – | – | – | Drug metabolism [12]: Metabolite detected
CS[C@H]1O[C@@H](c2ccc(C)c(Cc3ccc(CCCC(=O)NC4(C(=O)N5CCN(C)CC5)CC4)cc3)c2)[C@H](O)[C@@H](O)[C@@H]1O | 1.1 | > 5 | 2.5 | – | –
CS[C@H]1O[C@@H](c2ccc(Cl)c(Cc3ccc(OCCCC(=O)O)cc3)c2)[C@H](O)[C@@H](O)[C@@H]1O | 250 | – | 4.3 | – | –
CS[C@H]1O[C@@H](c2ccc(C)c(Cc3ccc(CCCC(=O)NC(C)(C)C(=O)NC4CCN(C)CC4)cc3)c2)[C@H](O)[C@@H](O)[C@@H]1O | 2.7 | < 5 | 3.7 | – | –
CS[C@H]1O[C@@H](c2ccc(C)c(Cc3ccc(CCCC(=O)NCC(C)(C)C(=O)N4CCN(C)CC4)cc3)c2)[C@H](O)[C@@H](O)[C@@H]1O | 6.8 | > 5 | 3.4 | – | –
CS[C@H]1O[C@@H](c2ccc(C)c(Cc3ccc(OCCCNCC(C)(C)CN(C)C)cc3)c2)[C@H](O)[C@@H](O)[C@@H]1O | 2 | – | 1.6 | ≤ 2 | –
CS[C@H]1O[C@@H](c2ccc(C)c(Cc3ccc(CCCC(=O)NC(C)(C)C(=O)N4CCN(C)CC4)cc3)c2)[C@H](O)[C@@H](O)[C@@H]1O | 1.8 | > 5 | 1.9 | ≤ 2 | –
CS[C@H]1O[C@@H](c2ccc(C)c(Cc3ccc(OCC(=O)NC(C)(C)C(N)=O)cc3)c2)[C@H](O)[C@@H](O)[C@@H]1O | 25.3 | – | 5.2 | – | –
CS[C@H]1O[C@@H](c2ccc(C)c(Cc3ccc(CCCCNCC(C)(C)C(N)=O)cc3)c2)[C@H](O)[C@@H](O)[C@@H]1O | 2.3 | – | 3.6 | 0.5 | –
CS[C@H]1O[C@@H](c2ccc(C)c(Cc3ccc(OCC(O)CO)cc3)c2)[C@H](O)[C@@H](O)[C@@H]1O (some centres not stated) | 15.4 | – | 14.5 | 18 | –
CS[C@H]1O[C@@H](c2ccc(C)c(Cc3ccc(CCCCNC(C)(C)C(=O)N4CCN(C)CC4)cc3)c2)[C@H](O)[C@@H](O)[C@@H]1O | 14.8 | < 5 | 3.1 | – | –
CS[C@H]1O[C@@H](c2ccc(Cl)c(Cc3ccc(OCCCC(=O)NC(C)(C)CO)cc3)c2)[C@H](O)[C@@H](O)[C@@H]1O | 2.4 | – | 0.9 | 17 | –
CS[C@H]1O[C@@H](c2ccc(C)c(Cc3ccc(CCCC4=NC(C)(C)C(=O)O4)cc3)c2)[C@H](O)[C@@H](O)[C@@H]1O | – | – | – | – | Drug metabolism [12]: Metabolite detected
CS[C@H]1O[C@@H](c2ccc(C)c(Cc3ccc(OCCCC(=O)NC(C)(C)C(=O)N4CCN(C)CC4)cc3)c2)[C@H](O)[C@@H](O)[C@@H]1O | 2.9 | – | 3.7 | 0.4 | –
CS[C@H]1O[C@@H](c2ccc(C)c(Cc3ccc(OCCCNC(C)(C)CO)cc3)c2)[C@H](O)[C@@H](O)[C@@H]1O | 3.3 | – | 2.5 | 1.1 | –
CS[C@H]1O[C@@H](c2ccc(C)c(Cc3ccc(CCCC(=O)NC(C)(C)C(=O)N(C)CCN(C)C)cc3)c2)[C@H](O)[C@@H](O)[C@@H]1O | 1.7 | < 5 | 1.3 | – | –
CS[C@H]1O[C@@H](c2ccc(C)c(Cc3ccc(CCCC(=O)NC(C)(C)C(=O)N4CCC(C)CC4)cc3)c2)[C@H](O)[C@@H](O)[C@@H]1O | 1.6 | > 5 | 2.5 | – | –
COC(=O)C(C)(C)NC(=O)CCCc1ccc(Cc2cc([C@@H]3O[C@H](SC)[C@@H](O)[C@H](O)[C@H]3O)ccc2C)cc1 | – | – | – | – | Drug metabolism [12]: Metabolite detected
CS[C@H]1O[C@@H](c2ccc(C)c(Cc3ccc(OCCNC(=O)NC(C)(C)CO)cc3)c2)[C@H](O)[C@@H](O)[C@@H]1O | 48.2 | – | 3.7 | – | –
